Data set [1] addresses T1, Epidermal growth factor receptor (Homo sapiens, UniProt P00533). The data set is described as follows: Inhibition of human wild type GST-tagged EGFR kinase domain expressed in Sf9 cells by luminescence assay. The class given is cell-based.
For data set [2], the target named is Epidermal growth factor receptor (Homo sapiens, UniProt P00533, L858R). As to the kind of experiment: Inhibition of human GST-tagged EGFR L834R mutant expressed in Sf9 cells by luminescence assay. The class given is cell-based.
Data set [3] has as its system Epidermal growth factor receptor (Homo sapiens), P00533 [L834R]. As to the kind of experiment: Inhibition of EGFR L834R mutant (unknown origin) at 1 uM relative to control. Type of data set: protein assay. The method, boiled down:
(§1)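 Single-concentration profiling at 1 μM across a 317-kinase panel that includes wild-type and mutant EGFR and HER2. Activity of each kinase is given as percent inhibition relative to control.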

For data set [4], the target named is T1, Epidermal growth factor receptor. As to the kind of experiment: Inhibition of wild type EGFR (unknown origin) at 1 uM relative to control. The method, boiled down:
as §1

Data set [5] concerns the target Epidermal growth factor receptor (Homo sapiens) (UniProt P04626+P00533+Q15303+P21860). As to the kind of experiment: Inhibition of EGFR L837Q mutant (unknown origin) at 1 uM relative to control. Type of data set: protein assay. The method, boiled down:
as §1

Data set [6] concerns Epidermal growth factor receptor (Homo sapiens), P04626+P00533+Q15303+P21860 [UNDEFINED MUTATION]. The data set is described as follows: Inhibition of EGFR T766M mutant (unknown origin) at 1 uM relative to control. Type of data set: protein assay. The method, boiled down: as §1
The target of data set [7] is Cyclin-dependent kinase 2 (Homo sapiens) (UniProt P24941). As to the kind of experiment: Inhibition of CDK2 (unknown origin) at 1 uM relative to control. The gist of the method: as §1
The test system of data set [8] is Epidermal growth factor receptor (Homo sapiens), P00533 [L858R]. The data set is described as follows: Ratio of gefitinib IC50 to compound IC50 for human GST-tagged EGFR L834R mutant.
The test system of data set [9] is Epidermal growth factor receptor (Homo sapiens), P04626+P00533+Q15303+P21860 [UNDEFINED MUTATION]. As to the kind of experiment: Inhibition of EGFR T766M/L834R mutant (unknown origin) at 1 uM relative to control. Type of data set: protein assay. The gist of the method: as §1
For data set [10], the target named is T1, Epidermal growth factor receptor. As to the kind of experiment: Ratio of gefitinib IC50 to compound IC50 for human wild type GST-tagged EGFR kinase domain.
Data set [11] is filed under the species Homo sapiens. As to the kind of experiment: Toxicity in human assessed as occurrence of rash. Particulars: in vivo. The class given is organism-based.
The species entered for data set [12] is Homo sapiens. The data set is described as follows: Toxicity in human assessed as occurrence of diarrhea. Type of data set: organism-based. Particulars: in vivo.

Regarding `OC[C@@H](Nc1ncnc2oc(-c3ccccc3)c(Cl)c12)c1ccccc1`, the results for the IC50 in [1] and in data set [2] were 0.589 µM and 0.168 µM, respectively.
Taken in the same sequence, the figures for `CN(C)CCCC(=O)Nc1cccc(-c2c(-c3ccccc3)oc3ncnc(N[C@H](CO)c4ccccc4)c23)c1` were 0.029 µM and 0.034 µM.
Taken in the same sequence, the figures for `O=[N+]([O-])c1cccc(-c2c(-c3ccccc3)oc3ncnc(N[C@H](CO)c4ccccc4)c23)c1` were 0.82 µM and 0.049 µM.
In the same order, the values of `CN(C)CCCCCC(=O)Nc1cccc(-c2c(-c3ccccc3)oc3ncnc(N[C@H](CO)c4ccccc4)c23)c1` are 4.33 µM and 0.486 µM.
Turning to `CN(C)CCCCC(=O)Nc1cccc(-c2c(-c3ccccc3)oc3ncnc(N[C@H](CO)c4ccccc4)c23)c1`, the IC50 (as a rule, the concentration at which inhibition is half-maximal) in [1] is 0.034 µM; in data set [2] it was 0.004 µM.
`CN(C)CCC(=O)Nc1cccc(-c2c(-c3ccccc3)oc3ncnc(N[C@H](CO)c4ccccc4)c23)c1`: the IC50 in data set [1] came out at 0.008 µM; in data set [2] it was 0.002 µM. In addition, the inhibition (as a rule, the change of the read-out against control, counted positive when it falls) in data set [3] is 100%; in [4], 99%; in data set [5], 106%; in data set [6] it was 50%; in [7] it was -4%; in data set [9], 80%. Also, the figures for the Ratio IC50 in [8] and in [10] were 7 and 4, respectively.
Take `CC(C)CCCC(=O)Nc1cccc(-c2c(-c3ccccc3)oc3ncnc(N[C@H](CO)c4ccccc4)c23)c1`: the IC50 in [1] and in [2] was over 25 µM in each case.
For `CC[C@@H](Nc1ncnc2oc(-c3ccccc3)c(-c3ccccc3)c12)c1ccccc1`, the IC50 in [1] and in data set [2] was over 10 µM in each case.
For the molecule `OC[C@@H](Nc1ncnc2oc(-c3ccccc3)c(-c3ccoc3)c12)c1ccccc1`, the IC50 in data set [1] worked out at 0.352 µM; in [2], 0.044 µM.
Taken in the same sequence, the figures for `Nc1cccc(-c2c(-c3ccccc3)oc3ncnc(N[C@H](CO)c4ccccc4)c23)c1` were 0.203 µM and 0.022 µM.
Consider `OC[C@@H](Nc1ncnc2oc(-c3ccccc3)c(-c3ccco3)c12)c1ccccc1`, for which the IC50 in data set [1] worked out at 0.434 µM; in [2], 0.073 µM.
Regarding `CC(=O)Nc1ccc(-c2c(-c3ccccc3)oc3ncnc(N[C@H](CO)c4ccccc4)c23)cc1`, the figures for the IC50 in [1] and in data set [2] were 0.179 µM and 0.023 µM, respectively.
As for `CN(C)CC(=O)Nc1cccc(-c2c(-c3ccccc3)oc3ncnc(N[C@H](CO)c4ccccc4)c23)c1`, the IC50 in [1] was found to be 0.048 µM; in data set [2], 0.004 µM.
Turning to `C[C@@H](Nc1ncnc2oc(-c3ccccc3)c(-c3ccccc3)c12)c1ccccc1`, the results for the IC50 in [1] and in [2] were 2.99 µM and 0.339 µM, respectively.
For `COC(=O)[C@@H](Nc1ncnc2oc(-c3ccccc3)c(-c3ccccc3)c12)c1ccccc1`, the values for the IC50 in data set [1] and in data set [2] were 7.89 µM and 1.45 µM, respectively.
As for `CN(C)C/C=C/C(=O)Nc1cc2c(Nc3ccc(F)c(Cl)c3)ncnc2cc1O[C@@H]1CCOC1`, the Activity in the data set filed under Homo sapiens [11] was found to be 62%; in the data set listed under Homo sapiens [12], 95%.
In the case of `CC(=O)Nc1cccc(-c2c(-c3ccccc3)oc3ncnc(N[C@H](CO)c4ccccc4)c23)c1`, the IC50 in data set [1] came to 0.218 µM; in data set [2], 0.029 µM.
Taken in the same sequence, the figures for `OC[C@@H](Nc1ncnc2oc(-c3ccccc3)c(-c3ccccc3)c12)c1ccccc1` were 0.393 µM and 0.052 µM.

The values above are taken from ChEMBL document CHEMBL2346524, “Protein kinase inhibitor design by targeting the Asp-Phe-Gly (DFG) motif: the role of the DFG motif in the design of epidermal growth factor receptor inhibitors” (J Med Chem, 2013).
